Assay results from ChEMBL document CHEMBL1147967, “Prodrug-based design, synthesis, and biological evaluation of N-benzenesulfonylpiperidine derivatives as novel, orally active factor Xa inhibitors” (Bioorg Med Chem, 2007).

Columns and labels:
[1] = molecular target: Coagulation factor X (Homo sapiens, UniProt P00742); experiment: Inhibition of human factor 10a
[2] = species on record: Homo sapiens; experiment: Selectivity for human factor 10a over human trypsin
[3] = species on record: Homo sapiens; experiment: Selectivity for human factor 10a over human thrombin
[4] = test system: Plasma; experiment: Anticoagulant activity in mouse plasma assessed as concentration required to double prothrombin time; type: functional
Summary of the method: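 Pooled citrated mouse plasma was incubated with diluted compound for 1 min at 37 °C. Brain thromboplastin PT reagent was then added to start clotting, and clot time was read on a coagulometer. The concentration doubling clotting time (CT₂) was estimated from each individual dose–response curve.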

[5] = molecular target: Prothrombin (Homo sapiens, UniProt P00734); experiment: Inhibition of human thrombin
[6] = molecular target: Trypsin (Homo sapiens, UniProt P07477+P07478+P35030); experiment: Inhibition of human trypsin; type: protein assay
[7] = test system: Plasma; experiment: Anticoagulant activity in human plasma assessed as concentration required to double prothrombin time; type: functional
[8] = test system: Mus musculus; experiment: Anticoagulant activity in ICR mouse plasma assessed as PT-prolongation at 100 mg/kg, po after 0.5 hrs relative to control; type: functional
Summary of the method: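 Male ICR mice (20–35 g), fasted overnight, were given compound orally by gastric tube at 100 mg/kg as a suspension in 0.5% methylcellulose. At 0.5 h, blood was drawn from the abdominal vena cava into 3.8% citrate, and platelet-poor plasma was prepared by centrifugation. PT was measured and expressed as percent change versus vehicle or normal plasma, mean ± SEM, n = 3.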

Coagulation factor X, sequence (P00742 41-179 limits assumed): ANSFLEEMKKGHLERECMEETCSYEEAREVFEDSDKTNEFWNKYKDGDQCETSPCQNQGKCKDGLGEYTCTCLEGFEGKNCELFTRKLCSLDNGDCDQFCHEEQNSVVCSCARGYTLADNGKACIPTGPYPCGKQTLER
Coagulation factor X, sequence (P00742 235-488 limits assumed): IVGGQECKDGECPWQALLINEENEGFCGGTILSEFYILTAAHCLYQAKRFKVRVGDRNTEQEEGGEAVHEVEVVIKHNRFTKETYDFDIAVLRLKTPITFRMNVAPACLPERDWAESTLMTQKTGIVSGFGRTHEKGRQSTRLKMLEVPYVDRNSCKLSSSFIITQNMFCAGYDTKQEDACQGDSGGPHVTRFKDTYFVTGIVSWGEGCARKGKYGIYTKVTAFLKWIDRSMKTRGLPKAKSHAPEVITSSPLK

SMILES | IC50 [1] | Selectivity ratio [2] | Selectivity ratio [3] | IC50 [5] | IC50 [6] | Activity [4] | Activity [7] | Activity [8]
CS(=O)(=O)N(Cc1ccc2ccc(C(=N)N)cc2c1)C1CCN(S(=O)(=O)c2cccc(F)c2)CC1 | 800 nM | > 100 | > 7000 | – | – | – | – | –
COc1ccc(OC)c(S(=O)(=O)N2CCC(N(Cc3ccc4ccc(C(=N)N)cc4c3)C(=O)CC(=O)O)CC2)c1 | 8.1 nM | > 100 | > 7000 | > 100000 nM | 3700 nM | 1.6 µM | 0.56 µM | –
CS(=O)(=O)N(Cc1ccc2ccc(C(=N)N)cc2c1)C1CCN(c2ccncc2)CC1 | 90 nM | – | – | – | – | – | – | –
CS(=O)(=O)N(Cc1ccc2ccc(C(=N)N)cc2c1)C1CCN(S(=O)(=O)c2ccccc2)CC1 | 850 nM | – | – | – | – | – | – | –
CS(=O)(=O)N(Cc1ccc2ccc(C(=N)N)cc2c1)C1CCN(S(=O)(=O)c2cccc(Cl)c2Cl)CC1 | 560 nM | > 100 | > 7000 | – | – | – | – | –
CS(=O)(=O)N(Cc1ccc2ccc(C(=N)N)cc2c1)C1CCN(S(=O)(=O)c2cccc(-c3ccccc3)c2)CC1 | 200 nM | – | – | – | – | – | – | –
CC(=N)N1CC[C@H](Oc2ccc([C@H](Cc3ccc4ccc(C(=N)N)cc4c3)C(=O)O)cc2)C1 [DX-9065A] | – | – | – | – | 3200 nM | 4.9 µM | 0.55 µM | 151%
COc1ccc(OC)c(S(=O)(=O)N2CCC(N(Cc3ccc4ccc(C(=N)N)cc4c3)S(=O)(=O)CC(=O)O)CC2)c1 | 13 nM | > 100 | > 7000 | > 100000 nM | 2700 nM | 1.7 µM | 0.55 µM | –
COc1ccc(OC)c(S(=O)(=O)N2CCC(N(C)Cc3ccc4ccc(C(=N)N)cc4c3)CC2)c1 | 590 nM | – | – | – | – | – | – | –
COc1ccc(Cl)cc1S(=O)(=O)N1CCC(N(Cc2ccc3ccc(C(=N)N)cc3c2)S(C)(=O)=O)CC1 | 39 nM | > 100 | > 7000 | – | – | – | – | –
CCOC(=O)CC(=O)N(Cc1ccc2ccc(/C(N)=N\O)cc2c1)C1CCN(S(=O)(=O)c2cc(OC)ccc2OC)CC1 | – | > 100 | > 7000 | – | – | – | – | 109%
CCOC(=O)CS(=O)(=O)N(Cc1ccc2ccc(/C(N)=N\O)cc2c1)C1CCN(S(=O)(=O)c2cc(OC)ccc2OC)CC1 | – | – | – | – | – | – | – | 101%
CS(=O)(=O)N(Cc1ccc2ccc(C(=N)N)cc2c1)C1CCN(S(=O)(=O)c2cc(Cl)sc2Cl)CC1 | 100 nM | – | – | – | – | – | – | –
CS(=O)(=O)N(Cc1ccc2ccc(C(=N)N)cc2c1)C1CCN(S(=O)(=O)c2ccccc2Cl)CC1 | 350 nM | > 100 | > 7000 | – | – | – | – | –
CS(=O)(=O)N(Cc1ccc2ccc(C(=N)N)cc2c1)C1CCN(S(=O)(=O)c2cccc(Cl)c2)CC1 | 49 nM | – | – | – | – | – | – | –
CS(=O)(=O)N(Cc1ccc2ccc(C(=N)N)cc2c1)C1CCN(C(=O)c2cccc(Cl)c2)CC1 | > 100000 nM | > 100 | > 7000 | – | – | – | – | –
CS(=O)(=O)N(Cc1ccc2ccc(C(=N)N)cc2c1)C1CCNCC1 | > 100000 nM | > 100 | > 7000 | – | – | – | – | –
CS(=O)(=O)N(Cc1ccc2ccc(C(=N)N)cc2c1)C1CCN(S(=O)(=O)c2c(Cl)cccc2Cl)CC1 | > 100000 nM | > 100 | > 7000 | – | – | – | – | –
CS(=O)(=O)N(Cc1ccc2ccc(C(=N)N)cc2c1)C1CCN(Cc2cccc(C#N)c2)CC1 | 2300 nM | > 100 | > 7000 | – | – | – | – | –
Cc1ccccc1S(=O)(=O)N1CCC(N(Cc2ccc3ccc(C(=N)N)cc3c2)S(C)(=O)=O)CC1 | 950 nM | > 100 | > 7000 | – | – | – | – | –
CS(=O)(=O)N(Cc1ccc2ccc(C(=N)N)cc2c1)C1CCN(S(=O)(=O)c2ccc(Cl)c(Cl)c2)CC1 | 190 nM | > 100 | > 7000 | – | – | – | – | –
Cc1ccc(S(=O)(=O)N2CCC(N(Cc3ccc4ccc(C(=N)N)cc4c3)S(C)(=O)=O)CC2)cc1 | > 100000 nM | > 100 | > 7000 | – | – | – | – | –
CS(=O)(=O)N(Cc1ccc2ccc(C(=N)N)cc2c1)C1CCN(Cc2cccc(Cl)c2)CC1 | 1700 nM | > 100 | > 7000 | – | – | – | – | –

The next lines start with results.

IC50 [1] | Selectivity ratio [2] | Selectivity ratio [3] | IC50 [5] | IC50 [6] | SMILES | Activity [4] | Activity [7] | Activity [8]
– | > 100 | > 7000 | – | – | CCOC(=O)CS(=O)(=O)N(C/C=C/c1cccc(/C(N)=N\O)c1)C1CCN(S(=O)(=O)c2cc(OC)ccc2OC)CC1 | – | – | 116%
65 nM | – | – | – | – | CS(=O)(=O)N(Cc1ccc2ccc(C(=N)N)cc2c1)C1CCN(S(=O)(=O)c2cc(Cl)ccc2Cl)CC1 | – | – | –
10 nM | > 100 | > 7000 | > 100000 nM | 5300 nM | COc1ccc(OC)c(S(=O)(=O)N2CCC(N(C/C=C/c3cccc(C(=N)N)c3)S(=O)(=O)CC(=O)O)CC2)c1 | 1.2 µM | 0.47 µM | –
250 nM | – | – | – | – | Cc1cccc(S(=O)(=O)N2CCC(N(Cc3ccc4ccc(C(=N)N)cc4c3)S(C)(=O)=O)CC2)c1 | – | – | –
58 nM | > 100 | > 7000 | – | – | COc1ccc(C)cc1S(=O)(=O)N1CCC(N(Cc2ccc3ccc(C(=N)N)cc3c2)S(C)(=O)=O)CC1 | – | – | –
– | > 100 | > 7000 | – | – | CCOC(=O)CC(=O)N(C/C=C/c1cccc(/C(N)=N\O)c1)C1CCN(S(=O)(=O)c2cc(OC)ccc2OC)CC1 | – | – | 187%
12 nM | > 100 | > 7000 | > 100000 nM | 2500 nM | COc1ccc(OC)c(S(=O)(=O)N2CCC(N(Cc3ccc4ccc(C(=N)N)cc4c3)C(C)=O)CC2)c1 | – | – | –
> 100000 nM | > 100 | > 7000 | – | – | CS(=O)(=O)N1CCC(N(Cc2ccc3ccc(C(=N)N)cc3c2)S(C)(=O)=O)CC1 | – | – | –
13 nM | > 100 | > 7000 | > 100000 nM | 6000 nM | COc1ccc(OC)c(S(=O)(=O)N2CCC(N(C/C=C/c3cccc(C(=N)N)c3)C(=O)CC(=O)O)CC2)c1 | 1.4 µM | 0.55 µM | 104%
1600 nM | – | – | – | – | CS(=O)(=O)N(Cc1ccc2ccc(C(=N)N)cc2c1)C1CCN(S(=O)(=O)c2ccc(Cl)cc2)CC1 | – | – | –
11 nM | > 100 | > 7000 | > 100000 nM | 1100 nM | COc1ccc(OC)c(S(=O)(=O)N2CCC(N(Cc3ccc4ccc(C(=N)N)cc4c3)S(C)(=O)=O)CC2)c1 | – | – | –
170 nM | – | – | – | – | CS(=O)(=O)N(Cc1ccc2ccc(C(=N)N)cc2c1)C1CCN(S(=O)(=O)c2cccc(C#N)c2)CC1 | – | – | –
> 100000 nM | > 100 | > 7000 | – | – | CS(=O)(=O)N(Cc1ccc2ccc(C(=N)N)cc2c1)C1CCN(C(=O)c2cccc(C#N)c2)CC1 | – | – | –
